Data reported in ChEMBL document CHEMBL1121475, “Inhibitors of indoleethylamine N-methyltransferase. Derivatives of 3-methyl-2-thiazolidinimine. In vitro, in vivo, and metabolic studies” (J Med Chem, 1980).

What was measured:
[1] = (§1) Dose that causes approximately 50% lethality in mice, when given intravenously; format: ADME, organism-based; settings: mouse, in vivo, iv
[2] = (§2) Dose that causes approximately 50% lethality in mice, when given perorally; format: ADME, organism-based; settings: mouse, in vivo, po
Procedure, shortened: (§3)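 Mice in groups of one to three were dosed orally. Deaths were scored on day 7 after dosing, and the LD50 was obtained by graphical interpolation.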

[3] = target: Indolethylamine N-methyltransferase (Homo sapiens) (UniProt O95050); assay: In vitro evaluation of Indoleethylamine-N-methyltransferase in human lung preparations for the ability to inhibit conversion of N-methyltryptamine (NMT) to N,N-dimethyltryptamine (DMT) at dose 25 ug/mL; format: tissue-based
Sequence of Indolethylamine N-methyltransferase (Homo sapiens) (O95050 whole entry): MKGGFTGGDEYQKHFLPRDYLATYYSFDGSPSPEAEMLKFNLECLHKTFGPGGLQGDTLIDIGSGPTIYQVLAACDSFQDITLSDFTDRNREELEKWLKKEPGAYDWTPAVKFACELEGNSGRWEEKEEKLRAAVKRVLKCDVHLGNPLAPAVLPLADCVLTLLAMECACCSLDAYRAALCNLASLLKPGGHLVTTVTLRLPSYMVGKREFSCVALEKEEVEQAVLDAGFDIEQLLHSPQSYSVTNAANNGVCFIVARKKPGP
Procedure, shortened: (§4)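 Human lung INMT was taken from the 50000g supernatant, cut with 40-60% ammonium sulfate, dialysed and purified on Sephadex G-150. The reaction contained 0.007 M N-methyltryptamine stock, S-[methyl-14C]adenosylmethionine and potassium phosphate, pH 7.9, in 0.105 mL, run 90 min at 37 °C. It was stopped with borate at pH 10. [14C]DMT was extracted into isoamyl alcohol and counted by scintillation.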

[4] = test system: Indolethylamine N-methyltransferase (Oryctolagus cuniculus); assay: Compound tested for inhibitory activity against rabbit lung Indoleethylamine-N-methyltransferase at oral dose 25 mg/kg *(p<0.026)
[5] = target: Indolethylamine N-methyltransferase (Homo sapiens) (UniProt O95050); assay: In vitro evaluation of Indoleethylamine-N-methyltransferase in human lung preparations for the ability to inhibit conversion of N-methyltryptamine (NMT) to N,N-dimethyltryptamine (DMT) at dose 2.5 ug/mL; format: tissue-based; procedure, shortened: as §4
[6] = test system: Indolethylamine N-methyltransferase (Oryctolagus cuniculus); assay: In vivo evaluation of specific activity against rabbit lung Indoleethylamine-N-methyltransferase at oral dose of 25 mg/kg
[7] = test system: Indolethylamine N-methyltransferase (Oryctolagus cuniculus); assay: Compound tested for inhibitory activity against rabbit lung Indoleethylamine-N-methyltransferase at intravenous dose 4 mg/kg *(p<0.027)
[8] = test system: Indolethylamine N-methyltransferase (Oryctolagus cuniculus); assay: Compound tested for inhibitory activity against rabbit lung Indoleethylamine-N-methyltransferase at oral dose 25 mg/kg
[9] = Dose that causes approximately 50% lethality in mice, when given intraperitoneally; format: ADME, organism-based; settings: mouse, in vivo, ip
[10] = test system: Indolethylamine N-methyltransferase (Oryctolagus cuniculus); assay: Compound tested for inhibitory activity against rabbit lung Indoleethylamine-N-methyltransferase at 4 mg/kg intravenously
[11] = test system: Indolethylamine N-methyltransferase (Oryctolagus cuniculus); assay: In vivo evaluation of specific activity against rabbit lung Indoleethylamine-N-methyltransferase at intravenous dose of 4 mg/kgmade acidic to pH 2 with dil. HCl
[12] = test system: Indolethylamine N-methyltransferase (Oryctolagus cuniculus); assay: Compound tested for specific activity against rabbit lung Indoleethylamine-N-methyltransferase at intravenous dose of 10 mg/kg
[13] = test system: Indolethylamine N-methyltransferase (Oryctolagus cuniculus); assay: Compound tested for specific activity against rabbit lung Indoleethylamine-N-methyltransferase at oral dose of 20 mg/kg
[14] = test system: Indolethylamine N-methyltransferase (Oryctolagus cuniculus); assay: In vivo evaluation of inhibitory activity against rabbit lung Indoleethylamine-N-methyltransferase at intravenous dose 10 mg/kg *(p<0.02)
[15] = test system: Indolethylamine N-methyltransferase (Oryctolagus cuniculus); assay: In vivo evaluation of specific activity against rabbit lung Indoleethylamine-N-methyltransferase at intravenous dose of 4 mg/kg
[16] = test system: Indolethylamine N-methyltransferase (Oryctolagus cuniculus); assay: Compound tested for inhibitory activity against rabbit lung Indoleethylamine-N-methyltransferase at intravenous dose 4 mg/kg *(p<0.008
Oryctolagus cuniculus [17] = assay: 10 mg/kg of [14C]- radiolabeled compound was intravenously injected in rabbit, and radioactivity content in urine was estimated at 24-48 h; format: ADME, organism-based; settings: in vivo, iv
Procedure, shortened: (§5)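 Male New Zealand white rabbit (825 g), [14C]-labelled drug given intravenously at 10 mg/kg. Urine collected at 6, 24, 48 and 72 h and feces at 24, 48 and 72 h post-dose. Radioactivity is counted and expressed as % of administered dose.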

Mus musculus [18] = assay: as §1; format: functional; settings: iv
Oryctolagus cuniculus [19] = assay: 10 mg/kg of [14C]- radiolabeled compound was intravenously […] injected in rabbit, and radioactivity content in feces was estimated (total); format: ADME, organism-based; settings: in vivo, iv; procedure, shortened: as §5
Oryctolagus cuniculus [20] = assay: 10 mg/kg of [14C]- radiolabeled compound was intravenously […] injected in rabbit, and radioactivity content in feces was estimated at 24-48 h; format: ADME, organism-based; settings: in vivo, iv; procedure, shortened: as §5
Oryctolagus cuniculus [21] = assay: 10 mg/kg of [14C]- radiolabeled compound was intravenously injected in rabbit, and radioactivity content in urine was estimated at 0-6 h; format: ADME, organism-based; settings: in vivo, iv; procedure, shortened: as §5
Oryctolagus cuniculus [22] = assay: 10 mg/kg of [14C]- radiolabeled compound was intravenously […] injected in rabbit, and radioactivity content in feces was estimated at 0-24 h; format: ADME, organism-based; settings: in vivo, iv; procedure, shortened: as §5
Oryctolagus cuniculus [23] = assay: 25 mg/kg of [14C]- radiolabeled compound was perorally injected in rabbit, and radioactivity content in urine was estimated at 0-6 h; format: ADME, organism-based; settings: in vivo, po
Procedure, shortened: (§6)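 Male New Zealand white rabbit (825 g) dosed by gavage at 25 mg/kg. The dosing solution was [14C]-labelled plus unlabelled drug in distilled water, 2 mg free base/mL, specific activity 1183 dpm/μg. Urine collected at 6, 24, 48 and 72 h and feces at 24, 48 and 72 h. Radioactivity is expressed as % of administered dose.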

Oryctolagus cuniculus [24] = assay: 10 mg/kg of [14C]- radiolabeled compound was intravenously injected in rabbit, and radioactivity content in urine was estimated at 48-72 h; format: ADME, organism-based; settings: in vivo, iv; procedure, shortened: as §5
Oryctolagus cuniculus [25] = assay: 10 mg/kg of [14C]- radiolabeled compound was intravenously injected in rabbit, and radioactivity content in urine was estimated at 6-24 h; format: ADME, organism-based; settings: in vivo, iv; procedure, shortened: as §5
Oryctolagus cuniculus [26] = assay: 25 mg/kg of [14C]- radiolabeled compound was perorally injected in rabbit, and radioactivity content in urine was estimated at 48-72 h; format: ADME, organism-based; settings: in vivo, po; procedure, shortened: as §6
Oryctolagus cuniculus [27] = assay: 10 mg/kg of [14C]- radiolabeled compound was intravenously […] injected in rabbit, and radioactivity content in feces was estimated at 48-72 h; format: ADME, organism-based; settings: in vivo, iv; procedure, shortened: as §5
Oryctolagus cuniculus [28] = assay: 25 mg/kg of [14C]- radiolabeled compound was orally (gavage) injected in rabbit, and radioactivity content in feces was estimated at 0-24 h; format: ADME, organism-based; settings: in vivo, po; procedure, shortened: as §6
Oryctolagus cuniculus [29] = assay: 25 mg/kg of [14C]- radiolabeled compound was orally (gavage) injected in rabbit, and radioactivity content in feces was estimated at 48-72 h; format: ADME, organism-based; settings: in vivo, po; procedure, shortened: as §6
Oryctolagus cuniculus [30] = assay: 25 mg/kg of [14C]- radiolabeled compound was perorally injected in rabbit, and radioactivity content in urine was estimated (total); format: ADME, organism-based; settings: in vivo, po; procedure, shortened: as §6
Oryctolagus cuniculus [31] = assay: 25 mg/kg of [14C]- radiolabeled compound was perorally injected in rabbit, and radioactivity content in urine was estimated at 6-24 h; format: ADME, organism-based; settings: in vivo, po; procedure, shortened: as §6
Oryctolagus cuniculus [32] = assay: 25 mg/kg of [14C]- radiolabeled compound was orally (gavage) injected in rabbit, and radioactivity content in feces was estimated at 24-48 h; format: ADME, organism-based; settings: in vivo, po; procedure, shortened: as §6
Oryctolagus cuniculus [33] = assay: 25 mg/kg of [14C]- radiolabeled compound was perorally injected in rabbit, and radioactivity content in urine was estimated at 24-48 h; format: ADME, organism-based; settings: in vivo, po; procedure, shortened: as §6
Mus musculus [34] = species: Mus musculus; assay: as §2; format: functional; settings: po; procedure, shortened: as §3
Oryctolagus cuniculus [35] = assay: 25 mg/kg of [14C]- radiolabeled compound was orally (gavage) injected in rabbit, and radioactivity content in feces was estimated (total); format: ADME, organism-based; settings: in vivo, po; procedure, shortened: as §6
Oryctolagus cuniculus [36] = assay: 10 mg/kg of [14C]- radiolabeled compound was intravenously injected in rabbit, and radioactivity content in urine was estimated (total); format: ADME, organism-based; settings: in vivo, iv; procedure, shortened: as §5

| SMILES | LD50 [1] [mg/kg] | LD50 [2] [mg/kg] | inhibition [3] [%] | inhibition [5] [%] | Specific activity [6] [dpm] | other results |
| --- | --- | --- | --- | --- | --- | --- |
| CN1CCS/C1=N\S(=O)(=O)[O-].[Na+] | > 2.5 | > 5 |  |  |  |  |
| CN1CCS/C1=N\C(=O)c1cccnc1 | 279 | 570 | 5 | 0 | 18400 | inhibition [4]: 76.2%; inhibition [7]: 37.8% |
| CN1CCS/C1=N\C(=O)/N=C1\SCCN1C |  | 2000 | 0 |  | 61200 | inhibition [8]: 31.9%; LD50 [9]: 1140 mg/kg |
| CC(=O)NCC(=O)/N=C1\SCCN1C | 408 | 936 | 51 | 24 | 11600 | inhibition [8]: 84.9%; inhibition [10]: 60.6%; Specific activity [11]: 33200 dpm |
| CN1CCS/C1=N\C(=O)CCC(=O)O | 1280 | > 8 | 20 |  |  | Specific activity [12]: 36100 dpm; inhibition [12]: 35.8%; Specific activity [13]: 34000 dpm; inhibition [13]: 11.4% |
| CN1CCS/C1=N\CNC(=O)c1ccccc1 | 122 | 534 |  |  |  |  |
| CC(=O)N[C@@H](Cc1ccccc1)C(=O)/N=C1\SCCN1C |  |  |  |  |  | inhibition [14]: 84.7% |
| CC(=O)NC(Cc1ccccc1)C(=O)/N=C1\SCCN1C (configuration not stated) |  | 173 | 23 | 8 | 24100 | inhibition [8]: 69%; Specific activity [15]: 60000 dpm; LD50 [9]: > 2000 mg/kg; inhibition [16]: 28.9% |
| CN1CCS/C1=N\C(=O)OC(C)(C)C | 68 | 306 | 6 |  |  |  |
| CC(=O)CC(=O)/N=C1\SCCN1C |  |  | 51 | 24 |  |  |
| CN1CCS/C1=N\C(=O)CN | 549 | 4670 | 54 | 11 |  |  |
| CN1CCSC1=N |  |  |  |  |  | Dose excreted (Oryctolagus cuniculus [17]): 5.3%; LD50 (Mus musculus [18]): 118 mg/kg; Dose excreted (Oryctolagus cuniculus [19]): 4.3%; Dose excreted (Oryctolagus cuniculus [20]): 0.9%; Dose excreted (Oryctolagus cuniculus [21]): 46.5%; Dose excreted (Oryctolagus cuniculus [22]): 3.1%; Dose excreted (Oryctolagus cuniculus [23]): 46.4%; Dose excreted (Oryctolagus cuniculus [24]): 3.3%; Dose excreted (Oryctolagus cuniculus [25]): 27.7%; Dose excreted (Oryctolagus cuniculus [26]): 1.6%; Dose excreted (Oryctolagus cuniculus [27]): 0.3%; Dose excreted (Oryctolagus cuniculus [28]): 3.2%; Dose excreted (Oryctolagus cuniculus [29]): 0.1%; Dose excreted (Oryctolagus cuniculus [30]): 89.7%; Dose excreted (Oryctolagus cuniculus [31]): 38.8%; Dose excreted (Oryctolagus cuniculus [32]): 0.6%; Dose excreted (Oryctolagus cuniculus [33]): 2.9%; LD50 (Mus musculus [34]): 432 mg/kg; Dose excreted (Oryctolagus cuniculus [35]): 3.9%; Dose excreted (Oryctolagus cuniculus [36]): 82.8% |
| CCNC(=O)/N=C1\SCCN1C | 1110 | 203 | 0 |  |  |  |
